# Reference: paper PMC12849484 (Microbial Cell Factories, 2025)
# What was measured:
# [1] = tested on: Synechocystis sp. PCC 6803; experiment: Growth curves; assay type: cell-based; settings: OD730 over 72 h, triplicates
# Method in brief: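 Synechocystis subcultures in BG11 (10 mL, starting OD730 0.2) were pre-incubated 23 h, then given test conjugate from a 1 mM water stock to final 2, 4, 6, 8 or 10 µM. Controls were untreated cells and 10 µM non-specific CPP-PNA. Hour 0 was 1 h after addition. OD730 was followed over time; triplicates, mean ± SD.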
# [2] = tested on: D-lactate-pyruvate pathway in Synechocystis sp. PCC 6803 cells; experiment: LC-MS quantification of intracellular pyruvate and surrounding metabolites; assay type: cell-based; settings: 10 µM, normalized to WT
# Method in brief: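 Cells were exposed to test conjugate at final 10 µM, with untreated wild-type and Δddh strain as comparators, and sampled at 24 and 48 h. For each sample, 8 mL culture was membrane-filtered (0.2 µm) and extracted; the aqueous phase was dried and analysed by LC-MS against 1–100 µg/mL standards. Values were normalized to untreated wild-type; ≥3 replicates; ANOVA.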
Sequence,growth inhibition at 10 µM [1],"D-lactate level at 24 h ([2]; 24 h, N = 3)","change in acetyl-CoA concentration ([2]; 24 h, N = 3)","change in malate concentration ([2]; 24 h, N = 3)","change in phosphoenolpyruvate (PEP) concentration ([2]; 24 h, N = 3)","increase in pyruvate compared to untreated wild-type ([2]; 24 h, N = 3)","increase in D-lactate accumulation compared to wild-type ([2]; 48 h post-treatment, at least three replicates)"
CTCATAGATC [CPP-ncPNA],no growth inhibition,,,,,,
TTCATGACGA [CPP-Syn6803ddh],,consistently low,minimal or no changes,minimal or no changes,minimal or no changes,2.5 fold,3 fold
